# LANA-H2A inh: blocks KSHV LANA binding to histone H2A/H2B | Q9QR71 | cell-free LANA-H2A/H2B peptide, fluorescence polarization | inhibition, % (concentration not given with the values) | 0.6% of 320,000 active | AID 2629; in the data active = inhibition mostly above about 10%, no sharp cut-off; inactive = mostly below about 6.7%
# Target sequence (Q9QR71 whole entry, looked up): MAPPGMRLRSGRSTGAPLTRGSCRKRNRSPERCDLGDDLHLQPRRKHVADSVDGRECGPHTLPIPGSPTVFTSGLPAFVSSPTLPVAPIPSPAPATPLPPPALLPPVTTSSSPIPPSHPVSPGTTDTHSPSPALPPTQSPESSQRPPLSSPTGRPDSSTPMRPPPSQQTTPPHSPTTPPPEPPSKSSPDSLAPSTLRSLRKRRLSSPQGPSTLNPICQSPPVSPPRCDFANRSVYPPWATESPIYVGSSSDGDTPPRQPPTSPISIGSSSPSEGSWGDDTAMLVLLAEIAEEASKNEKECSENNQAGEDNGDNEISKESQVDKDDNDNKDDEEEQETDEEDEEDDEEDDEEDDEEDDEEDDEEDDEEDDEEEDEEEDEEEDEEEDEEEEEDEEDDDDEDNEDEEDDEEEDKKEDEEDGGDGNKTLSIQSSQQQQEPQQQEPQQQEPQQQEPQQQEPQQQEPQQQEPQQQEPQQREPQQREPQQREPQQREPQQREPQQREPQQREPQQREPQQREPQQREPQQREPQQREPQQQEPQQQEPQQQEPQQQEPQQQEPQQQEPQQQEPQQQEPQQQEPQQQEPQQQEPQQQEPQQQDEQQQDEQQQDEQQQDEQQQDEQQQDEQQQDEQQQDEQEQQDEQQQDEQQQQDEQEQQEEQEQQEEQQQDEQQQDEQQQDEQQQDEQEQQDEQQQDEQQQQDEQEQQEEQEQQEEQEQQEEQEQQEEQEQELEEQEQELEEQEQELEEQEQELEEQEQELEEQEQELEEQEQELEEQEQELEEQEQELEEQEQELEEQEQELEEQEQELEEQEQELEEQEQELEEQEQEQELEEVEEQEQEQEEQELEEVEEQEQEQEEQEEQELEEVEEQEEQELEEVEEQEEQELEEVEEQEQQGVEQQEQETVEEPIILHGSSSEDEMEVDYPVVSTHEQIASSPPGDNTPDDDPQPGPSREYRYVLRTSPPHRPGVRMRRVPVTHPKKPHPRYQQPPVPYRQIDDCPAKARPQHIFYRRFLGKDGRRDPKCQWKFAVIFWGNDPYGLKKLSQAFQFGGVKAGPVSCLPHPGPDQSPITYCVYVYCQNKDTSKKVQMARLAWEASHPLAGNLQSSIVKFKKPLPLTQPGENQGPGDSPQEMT
# AI-2 QS mod: modulates the Vibrio harveyi AI-2 quorum sensing system | AID 2094 | 0.4% of 300,000 active | activity change, % at 7.5 µM | Vibrio harveyi JMH597 AI-2 luminescence/OD600 ratio, 9 h; active compounds read low; strain lacks LuxN and CqsS sensors; 0 = neutral-control median; in the data active = activity change below about -75%, passing the limit was not always enough; inconclusive = no clear call, values can overlap the other calls;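 also: luminescence divided by OD600 gain over 9 h not by final OD600 alone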
# HKDC1 inh: blocks human hexokinase HKDC1 activity. recombinant HKDC1, G6PDH/diaphorase resazurin coupled fluorescence. Q2TB90. 0.16% of 340,000 active. inhibition, % at 20 µM;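 active = inhibition above about 35% when tested at 20 µM, limit read from the data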
#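 Test system: recombinant HKDC1 (HK5) hexokinase enzyme, produced in-house / Doses: 20 µM test compound, 1% DMSO / Timing: 90 min, room temperature / Detection: G6PDH/diaphorase-coupled fluorescence, 1 mM NADP, 100 µM resazurin, 525/613 nm / Control set: DMSO wells with and without enzyme mix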
# ATG4B inhibitor: ATG4B (human) cysteine protease inhibition; 0.51% of 340,000 active; ATG4B cleavage of LC3-PLA2, NBD-HPC fluorescence, 1 h; Q9Y4P1; inhibition, % at 8.33 µM; in the data active = inhibition above about 40%
# HDAC3 inh: inhibitors of human histone deacetylase 3; O15379; recombinant HDAC3, fluorogenic peptide/trypsin coupled, fluorescence; inhibition, % at 8.3 µM; 0.15% of 320,000 active; in the data active = inhibition above about 26%, passing the limit was not always enough; inconclusive = no clear call, values can overlap the other calls
# A1 inh: inhibitors of the anti-apoptotic protein A1, read as caspase activation | MEF A1-2A-BIM cells, Caspase-Glo 3/7 luminescence, 3 h; percent of clofoctol response, vehicle zero | caspase activation, % (test concentration not listed) | 0.066% of 330,000 active;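 active = over half of replicate activation scores above 10%, or exactly half above 10 with the replicate mean above 10; inconclusive = replicate mean below 10 yet half the replicates above 10; inactive = over half of replicates below 10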
# JMH597 growth: retest Vibrio harveyi JMH597 growth inhibition; shares compounds with AI-2 QS mod; OD600 absorbance, 9 h; lacks LuxN and CqsS sensors; growth inhibition, % at 7.5 µM; 1% of 750 active;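 active = every replicate shows growth inhibition above 50%; inconclusive = at least half, but not all, replicates pass that cutoff; inactive = fewer than half of replicates pass it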
# BB721 lum counter: retest counter-screen: luminescence loss in constitutive-on quorum sensing strain BB721. shares compounds with AI-2 QS mod. Vibrio harveyi BB721 luminescence, 9 h. inhibition, % at 7.5 µM. 95% of 750 active;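 active = inhibition above about 80% in every replicate, not just on average, limit read from the data; inconclusive = at least half of replicates past the limit, but not all; inactive = fewer than half of replicates past the limit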
# BB721 growth rt: retest: blocks Vibrio harveyi BB721 growth | shares compounds with AI-2 QS mod | OD600 absorbance, 9 h | growth inhibition, % at 7.5 µM | 3% of 750 active | AID 2728;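 active = every replicate shows growth inhibition above 50%; inconclusive = at least half but not all replicates above 50% inhibition; inactive = under half of replicates above 50% inhibition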
# AI-2 QS JMH597: Vibrio harveyi AI-2 signaling luminescence modulation – JMH597 strain, confirmation | shares compounds with AI-2 QS mod | Vibrio harveyi JMH597 AI-2 quorum sensing luminescence, 9 h; luxN and CqsS knockout, AI-2 only | inhibition, % at 7.5 µM | 97% of 750 active;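 active = every replicate shows more than 75% inhibition of signal versus neutral control wells; inconclusive = half to three quarters of replicates exceed 75% inhibition; inactive = fewer than half of replicates exceed 75% inhibition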
# Numbers stand for hits; – = inactive; ? = inconclusive; · = not tested or not shown. A selection: hits, their analogues and other compounds. The true share with any hit is near 1.8%.
SMILES,LANA-H2A inh,AI-2 QS mod,HKDC1 inh,ATG4B inhibitor,HDAC3 inh,A1 inh,JMH597 growth,BB721 lum counter,BB721 growth rt,AI-2 QS JMH597
COc1ccc(Cc2nc(-c3ccccn3)no2)cc1,–,-88.1,–,–,–,–,–,95.3,–,96.3
Cc1c(-n2c(SCC(=O)NC(C)C)nc3ccccc3c2=O)c(=O)n(-c2ccccc2)n1C,–,–,–,–,–,–,·,·,·,·
Cc1ccc(NC(=O)Cn2nnc3ccccc3c2=O)cc1,–,-84.2,–,–,–,–,–,97.2,–,97.8
N#Cc1cccc(NC(=O)CN2C(=O)NC(Cc3ccccc3)C2=O)c1 (stereo not given),–,-84,–,–,–,–,–,89,–,93
COc1ccc2c(c1O)-c1ccccc1CCN(C)C2,–,–,–,–,–,–,·,·,·,·
COc1ccc(CSC(=N)N)cc1[N+](=O)[O-],–,–,–,–,–,–,·,·,·,·
COc1ccc(C(=O)O)cc1S(=O)(=O)NCc1ccccn1,–,–,–,–,–,–,·,·,·,·
O=Cc1ccc2ccc3cccnc3c2n1,–,–,–,–,–,–,·,·,·,·
CCc1ccc(C2CC(c3ccc(Cl)cc3)=NNC2=O)cc1 (stereo not given),–,-82,–,–,–,–,–,88,–,87
CN(C)S(=O)(=O)c1ccc(C(=O)OCC(=O)c2ccc3c(c2)NC(=O)CO3)cc1,–,-95,–,–,–,–,–,?,–,85
COc1cccc(-c2ccc(NC(=O)C3CCCN(CCCn4nc(C)cc4C)C3)cc2)c1 (stereo not given),–,–,–,–,–,–,·,·,·,·
COc1cccc(OCc2cc(/C=N/Nc3ccc(C(=O)O)cc3)ccc2OC)c1,–,-84.0,–,–,–,–,–,92.2,–,95.2
COc1cc(NC(=O)Cn2ncc(Cl)c(Cl)c2=O)c(C)cc1[N+](=O)[O-],·,-79.5,–,–,·,·,–,93.2,–,94.1
CC(=O)Nc1ccc(C(=O)OCc2ccc(Cl)cc2)cc1,–,-91,–,–,–,–,–,97,58,96
COc1ccccc1-c1cc(C(F)(F)F)nc(S(=O)(=O)CCCC(=O)O)n1,–,–,–,–,–,–,·,·,·,·
O=C(Cn1cnc2ccccc2c1=O)N/N=C/c1ccc(Br)cc1,–,–,–,–,·,–,·,·,·,·
Cc1ccc(Cn2ncc(Cl)c(Cl)c2=O)cc1,–,–,–,–,–,–,·,·,·,·
O=C(Cn1nnc2ccccc2c1=O)Nc1ccc(S(=O)(=O)N2CCOCC2)cc1,–,-96.8,–,–,–,–,–,99.5,–,99.6
c1ccc(OCCCc2nc(-c3cccnc3)no2)cc1,–,-92.6,–,–,–,–,–,98.4,–,99.1
CCCN(CC1CC1)C(=O)COC(=O)c1[nH]c(C)c(C(=O)OCC)c1C,–,–,–,–,–,–,·,·,·,·
Cc1ccc(OCc2ccc(C(=O)Nc3nc4ccccc4n3C)o2)c([N+](=O)[O-])c1,–,–,–,–,–,–,·,·,·,·
CN(Cc1ccccc1)C(=O)c1cccc(NC(=O)Cc2ccc(NC(=O)C3CCCN(C(=O)C4CC4)C3)cc2)c1 (stereo not given),·,·,–,–,·,·,·,·,·,·
COc1cc(/C=N/NC(=O)Cn2cnc3ccccc3c2=O)ccc1O,–,-89,–,–,–,–,–,95,–,97
O=C(Cc1ccc(Cl)cc1)N/N=C/c1cccc(O)c1,–,-95,–,–,–,–,–,97,–,98
CCOC(=O)N1CCC2(CC1)NCCc1c2[nH]c2ccccc12,–,·,–,–,–,–,·,·,·,·
SMILES,LANA-H2A inh,AI-2 QS mod,HKDC1 inh,ATG4B inhibitor,HDAC3 inh,A1 inh,JMH597 growth,BB721 lum counter,BB721 growth rt,AI-2 QS JMH597
COc1ccc(NC(=O)Cc2c[nH]c3ccccc23)cc1S(=O)(=O)N1CCOCC1,–,–,–,–,–,–,·,·,·,·
N#Cc1nc(-c2ccccc2)oc1NCc1ccco1,–,?,–,–,–,–,–,89.5,–,92.7
Cc1cccc(NC(=O)CN2C(=O)NC(Cc3ccccc3)C2=O)c1 (stereo not given),–,?,–,–,–,–,–,85,–,89
CC(C)Cc1ccc(S(=O)(=O)Nc2ccccn2)cc1,–,-93.0,–,–,–,–,–,97.9,–,99.6
COc1ccc(S(=O)(=O)Nc2ccc(-n3cccc3)cc2)cc1,–,-96,–,–,–,–,–,94,–,99
O=C(Cn1nnc(-c2ccccc2)n1)c1ccccc1,–,-94,–,–,–,–,–,98,–,99
CC(=O)c1cccc(NC(=O)Cn2cc3c(n2)CCCC3)c1,–,-89,–,–,–,–,–,97,–,98
COc1cccc2c1C(=O)c1c(O)c3c(c(O)c1C2=O)C[C@@](O)(C(=O)CO)C[C@@H]3OC1CC(N)C(O)C(C)O1 (stereo not given in full),·,·,–,–,·,·,·,·,·,·
O=C1NN=C(c2ccc(Br)cc2)CC1c1ccc(Cl)cc1 (stereo not given),–,-84,–,–,–,–,–,98,–,97
CCCCCC(O)CCCC(=O)O (stereo not given),·,·,–,–,·,·,·,·,·,·
COC(=O)c1cccc(NC(=O)C(C)N2C(=O)c3ccccc3C2=O)c1 (stereo not given),–,-86.4,–,–,–,–,–,95.2,–,96.8
O=C(O)c1ccccc1C(=O)c1ccc(F)c(F)c1,·,·,–,–,·,·,·,·,·,·
Cc1cc2c(cc1C)N(C(=O)CCl)CCN2C(=O)CCl,·,·,–,–,·,·,·,·,·,·
COc1cccc(N2C(=O)C3NN=C(C(=O)CN4C(=O)c5ccccc5C4=O)C3C2=O)c1 (stereo not given),–,–,–,–,–,–,·,·,·,·
CCCN(CCO)CCCc1ccccc1,–,–,–,–,–,–,·,·,·,·
Cc1cccc(Oc2cnn(C(C)(C)C)c(=O)c2Cl)c1,–,-92,–,–,–,–,–,96,–,98
COc1ccc(CN2C(=O)c3ccccc3C(/C=N/OCc3ccc(Cl)cc3)C2=O)cc1 (stereo not given),–,–,–,–,–,–,·,·,·,·
O=S(=O)(NCCc1c[nH]c2ccccc12)c1ccc(F)cc1,·,·,–,–,·,·,·,·,·,·
Cc1ccccc1-c1nnc(SCc2ccccc2)o1,–,-96,–,–,–,–,–,99,–,99
CCOCCCn1c(SCC(=O)Nc2ccccc2OC)nc2ccccc2c1=O,–,–,–,–,–,–,·,·,·,·
CCc1ccc(CNC(=O)Cn2nc(-c3ccc(C)cc3)ccc2=O)cc1,–,-79,·,·,·,–,–,90,–,94
